What was measured:
[1] = Ratio of growth inhibitory activity against human Jurkat leukemia cell line (JLD- resistant to doxorubicin) to that of Jurkat leukemia cell line; assay type: functional
Method in brief: (§1)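 Parent Jurkat (JL_C) cells and the amsacrine-resistant (JL_A) or doxorubicin-resistant (JL_D) sublines each seeded at 3.75 × 10³/well. Cultured 4 days with drug and read by sulforhodamine assay. The ratio is the subline IC50 divided by the JL_C IC50. Duplicate independent assays.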

[2] = Ratio of growth inhibitory activity against human Jurkat leukemia cell line (JLA- resistant to amsacrine) to that of Jurkat leukemia cell line; assay type: functional; method in brief: as §1
[3] = tested on: Lewis lung carcinoma cell line; experiment: Growth inhibitory activity against murine Lewis lung carcinoma cell line; assay type: functional, cell-based; conditions: Mus musculus
Method in brief: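 Lewis lung carcinoma cells seeded at 10³/well and cultured 4 days with drug. Growth measured by sulforhodamine assay. IC50 is the concentration reducing cell number to 50% of control cultures. Independent duplicate assays.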

[4] = tested on: P388; experiment: Growth inhibitory activity against murine P388 leukemia cells; assay type: functional, cell-based; conditions: Mus musculus
Method in brief: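 P388 murine leukemia cells plated at 4.5 × 10³/well and exposed to drug for 3 days. Growth read by [3H]TdR uptake. IC50 is the concentration reducing cell number to 50% of control. Independent assays done in duplicate.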

[5] = tested on: Mus musculus; experiment: Number of mice(with Colon 38 tumors) cured after treatment of 5.9 mg/kg/day single dose out of 5 mice; assay type: functional
Method in brief: (§2)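 BDF1 mice bearing subcutaneous Colon 38 tumors (flank implants of 1 mm³ fragments) were treated at a diameter of about 4-6 mm. They received one intraperitoneal dose of the hydrochloride salt in distilled water, 0.01 mL/g. A cure is a mouse with no measurable tumor 20 days after treatment began, reported over the total mice per group.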

[6] = tested on: Jurkat; experiment: Growth inhibitory activity against human Jurkat leukemia cell line (JLC); assay type: functional, cell-based
Method in brief: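 Human Jurkat leukemia (JL_C) cells seeded at 3.75 × 10³/well and grown 4 days with drug. Growth read by sulforhodamine assay. IC50 is the drug concentration that reduces cell number to 50% of control cultures. Independent assays run in duplicate.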

[7] = tested on: Mus musculus; experiment: In vivo antitumor activity against subcutaneous Colon 38 tumors in mice determined as delay in growth after 5.9 mg/kg/day single dose; assay type: functional
Method in brief: (§3)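 Colon 38 fragments (1 mm³) implanted subcutaneously in one flank of BDF1 mice. Treated at a tumor diameter of about 4-6 mm (7-8 days), five mice per group. A single intraperitoneal dose was given as the hydrochloride in distilled water, 0.01 mL/g. Calipers three times weekly, volume = 0.52a²b. Growth delay is the time for mean volume to reach 4-fold the pretreatment volume.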

[8] = tested on: Mus musculus; experiment: In vivo antitumor activity against subcutaneous Colon 38 tumors in mice determined as delay in growth after 65 mg/kg/day dose given as 3 times in a day for 4 days; assay type: functional
[9] = tested on: Mus musculus; experiment: Number of mice(with Colon 38 tumors) cured after treatment of 65 mg/kg/day dose given as 3 times in a day for 4 days out of 5 mice; assay type: functional
[10] = tested on: Mus musculus; experiment: Number of mice(with Colon 38 tumors) cured after treatment of 13.3 mg/kg/day single dose out of 5 mice; assay type: functional; method in brief: as §2
[11] = tested on: Mus musculus; experiment: In vivo antitumor activity against subcutaneous Colon 38 tumors in mice determined as delay in growth after 13.3 mg/kg/day single dose; assay type: functional; method in brief: as §3
[12] = tested on: Mus musculus; experiment: In vivo antitumor activity against subcutaneous Colon 38 tumors in mice determined as delay in growth after 3.9 mg/kg/day dose given as 3 times in a day for 4 days; assay type: functional
[13] = tested on: Mus musculus; experiment: Number of mice(with Colon 38 tumors) cured after treatment of 3.9 mg/kg/day dose given as 3 times in a day for 4 days out of 5 mice; assay type: functional
[14] = tested on: Mus musculus; experiment: In vivo antitumor activity against subcutaneous Colon 38 tumors in mice determined as delay in growth after 200 mg/kg/day dose given as 2 times in a day for 7 days; assay type: functional
[15] = tested on: Mus musculus; experiment: Number of mice(with Colon 38 tumors) cured after treatment of 200 mg/kg/day dose given as 2 times in a day for 7 days out of 5 mice; assay type: functional
[16] = tested on: Mus musculus; experiment: In vivo antitumor activity against subcutaneous Colon 38 tumors in mice determined as delay in growth after 13.3 mg/kg/day dose given as 3 times in a day for 4 days; assay type: functional
[17] = tested on: Mus musculus; experiment: Number of mice(with Colon 38 tumors) cured after treatment of 13.3 mg/kg/day dose given as 3 times in a day for 4 days out of 5 mice; assay type: functional
[18] = tested on: Mus musculus; experiment: In vivo antitumor activity against subcutaneous Colon 38 tumors in mice determined as delay in growth after 8.9 mg/kg/day single dose; assay type: functional; method in brief: as §3
[19] = tested on: Mus musculus; experiment: Number of mice(with Colon 38 tumors) cured after treatment of 8.9 mg/kg/day single dose out of 5 mice; assay type: functional; method in brief: as §2
[20] = tested on: Mus musculus; experiment: In vivo antitumor activity against subcutaneous Colon 38 tumors in mice determined as delay in growth after 65 mg/kg/day dose given as 2 times in a day for 2 days; assay type: functional
[21] = tested on: Mus musculus; experiment: Number of mice(with Colon 38 tumors) cured after treatment of 65 mg/kg/day dose given as 2 times in a day for 2 days out of 5 mice; assay type: functional
[22] = tested on: Mus musculus; experiment: In vivo antitumor activity against subcutaneous Colon 38 tumors in mice determined as delay in growth after 45 mg/kg/day dose given as 3 times in a day for 4 days; assay type: functional
[23] = tested on: Mus musculus; experiment: Number of mice(with Colon 38 tumors) cured after treatment of 45 mg/kg/day dose given as 3 times in a day for 4 days out of 5 mice; assay type: functional
[24] = tested on: Mus musculus; experiment: Number of mice(with Colon 38 tumors) cured after treatment of 2.6 mg/kg/day dose given as 3 times in a day for 4 days out of 5 mice; assay type: functional
[25] = tested on: Mus musculus; experiment: In vivo antitumor activity against subcutaneous Colon 38 tumors in mice determined as delay in growth after 2.6 mg/kg/day dose given as 3 times in a day for 4 days; assay type: functional
[26] = tested on: Mus musculus; experiment: In vivo antitumor activity against subcutaneous Colon 38 tumors in mice determined as delay in growth after 3.9 mg/kg/day single dose; assay type: functional; method in brief: as §3
[27] = tested on: Mus musculus; experiment: In vivo antitumor activity against subcutaneous Colon 38 tumors in mice determined as delay in growth after 2.6 mg/kg/day single dose; assay type: functional; method in brief: as §3
[28] = tested on: Mus musculus; experiment: Number of mice(with Colon 38 tumors) cured after treatment of 3.9 mg/kg/day single dose out of 5 mice; assay type: functional; method in brief: as §2
[29] = tested on: Mus musculus; experiment: Number of mice(with Colon 38 tumors) cured after treatment of 2.6 mg/kg/day single dose out of 5 mice; assay type: functional; method in brief: as §2
[30] = tested on: Mus musculus; experiment: Number of mice(with Colon 38 tumors) cured after treatment of 5.9 mg/kg/day single dose out of 10 mice; assay type: functional; method in brief: as §2
[31] = tested on: Mus musculus; experiment: Number of mice(with Colon 38 tumors) cured after treatment of 8.9 mg/kg/day single dose out of 4 mice; assay type: functional; method in brief: as §2
[32] = tested on: Mus musculus; experiment: Number of mice(with Colon 38 tumors) cured after treatment of 3.9 mg/kg/day single dose out of 4 mice; assay type: functional; method in brief: as §2
[33] = tested on: Mus musculus; experiment: Number of mice(with Colon 38 tumors) cured after treatment of 30 mg/kg/day single dose out of 5 mice; assay type: functional
[34] = tested on: Mus musculus; experiment: In vivo antitumor activity against subcutaneous Colon 38 tumors in mice determined as delay in growth after 30 mg/kg/day single dose; assay type: functional

| SMILES | IC50 [3] | IC50 [4] | IC50 [6] | Ratio [1] | Ratio [2] | other results |
| --- | --- | --- | --- | --- | --- | --- |
| CC[C@@]1(O)C(=O)OCc2c1cc1n(c2=O)Cc2cc3ccccc3nc2-1 [CAMPTOTHECIN] |  |  |  | 1.4 | 2 |  |
| CCc1c2c(nc3ccc(OC(=O)N4CCC(N5CCCCC5)CC4)cc13)-c1cc3c(c(=O)n1C2)COC(=O)[C@]3(O)CC [IRINOTECAN] |  |  |  |  |  | Growth delay [8]: 7 days; Cures [9]: 0 |
| COc1cccc2c1C(=O)c1c(O)c3c(c(O)c1C2=O)C[C@@](O)(C(C)=O)C[C@@H]3O[C@H]1C[C@H](N)[C@H](O)[C@H](C)O1 [DAUNORUBICIN] |  |  |  |  |  | Growth delay [12]: 0 days; Cures [13]: 0 |
| CN(C)CCNC(=O)c1cccc2cc3ccccc3nc12 |  | 0.071 µM |  |  |  | Growth delay [14]: 13 days; Cures [15]: 0 |
| COc1cc(NS(C)(=O)=O)ccc1Nc1c2ccccc2nc2ccccc12 [AMSACRINE] |  |  |  |  |  | Growth delay [16]: 2 days; Cures [17]: 0 |
| Cc1cc2c3c(cccc3n1)C(=O)c1cccc(C(=O)NCCN(C)C)c1-2 |  |  |  | 2.5 | 2.5 | Growth delay [20]: >20 days; Cures [21]: 5 |
| COc1cc([C@@H]2c3cc4c(cc3[C@@H](O[C@@H]3O[C@@H]5CO[C@@H](C)O[C@H]5[C@H](O)[C@H]3O)[C@H]3COC(=O)[C@H]23)OCO4)cc(OC)c1O [ETOPOSIDE] | 0.18 µM | 0.15 µM | 0.16 µM | 90 | 13 | Growth delay [22]: 1.5 days; Cures [23]: 0 |
| COc1cccc2c1C(=O)c1c(O)c3c(c(O)c1C2=O)C[C@@](O)(C(=O)CO)C[C@@H]3O[C@H]1C[C@H](N)[C@H](O)[C@H](C)O1 [DOXORUBICIN] |  |  |  | 13 | 4.4 | Cures [24]: 0; Growth delay [25]: 8 days |
| O=C1c2c(O)ccc(O)c2C(=O)c2c(NCCNCCO)ccc(NCCNCCO)c21 [MITOXANTRONE] |  |  |  |  |  | Growth delay [12]: 2 days; Cures [13]: 0 |

Continued, in another order:

| IC50 [3] | IC50 [4] | IC50 [6] | SMILES | Ratio [1] | Ratio [2] | other results |
| --- | --- | --- | --- | --- | --- | --- |
| 0.0037 µM | 0.0068 µM | 0.0085 µM | Cc1cccc2cc3c(=O)n(CCN(C)C)cc(C(=O)NCCN(C)C)c3nc12 | 0.9 | 0.7 | Cures [5]: 0; Growth delay [7]: 14 days |
| 0.161 µM | 0.59 µM | 1.07 µM | Cc1cccc2cc3c(=O)n([C@@H](C)c4ccccc4)cc(C(=O)NCCN(C)C)c3nc12 | 1.1 | 0.8 |  |
|  | 0.014 µM |  | CN(C)CCNC(=O)c1cn(C)c(=O)c2cc3ccccc3nc12 |  |  |  |
| 0.015 µM | 0.014 µM | 0.051 µM | CCCCn1cc(C(=O)NCCN(C)C)c2nc3c(C)cccc3cc2c1=O | 3 | 2.3 | Cures [10]: 5; Cures [5]: 0; Growth delay [11]: >20 days; Growth delay [7]: 18 days |
| 0.05 µM | 0.054 µM | 0.123 µM | CN(C)CCNC(=O)c1cn(CCN(C)C)c(=O)c2cc3ccccc3nc12 | 1.1 | 0.8 |  |
|  | 0.0024 µM |  | Cc1cccc2cc3c(NCCN(C)C)ncc(C(=O)NCCN(C)C)c3nc12 |  |  | Growth delay [18]: 6 days; Cures [19]: 0 |
| 0.0044 µM | 0.012 µM | 0.0094 µM | COc1ccc(-n2cc(C(=O)NCCN(C)C)c3nc4c(C)cccc4cc3c2=O)cc1OC | 1.5 | 1.3 | Growth delay [26]: >20 days; Growth delay [27]: 16 days; Cures [28]: 4; Cures [29]: 0 |
| 0.0017 µM | 0.0021 µM | 0.0067 µM | Cc1cccc2cc3c(=O)n(C)cc(C(=O)NCCN(C)C)c3nc12 | 7.9 | 5.6 | Cures [30]: 10; Growth delay [26]: >20 days; Growth delay [18]: >20 days; Growth delay [7]: >20 days; Cures [31]: 4; Cures [32]: 4 |
| 0.01 µM | 0.011 µM | 0.026 µM | Cc1cccc2cc3c(O)ncc(C(=O)NCCN(C)C)c3nc12 | 2.6 | 1.9 | Cures [33]: 0; Growth delay [34]: 14 days |
| 0.0047 µM | 0.022 µM | 0.001 µM | Cc1cccc2cc3c(=O)n(CCN(C)CCCN(C)CCn4cc(C(=O)NCCN(C)C)c5nc6c(C)cccc6cc5c4=O)cc(C(=O)NCCN(C)C)c3nc12 | 0.4 | 0.3 |  |
